Measured values: publication PMC4607565 (Bioorganic & medicinal chemistry letters, 2015)
Residue numbers refer to the chain shown, from its start. “Also recorded” adds a separate entry of the source. Read-outs that look alike come from different tables or passages of the source. Values belong to the compound of their own block, whether it stands above or below them.

Key:
[1] = molecular target: T1, TG2 (Homo sapiens, UniProt P21980); conditions: active site-directed irreversible inhibitor; cited from earlier work
T1 sequence (P21980 1-687): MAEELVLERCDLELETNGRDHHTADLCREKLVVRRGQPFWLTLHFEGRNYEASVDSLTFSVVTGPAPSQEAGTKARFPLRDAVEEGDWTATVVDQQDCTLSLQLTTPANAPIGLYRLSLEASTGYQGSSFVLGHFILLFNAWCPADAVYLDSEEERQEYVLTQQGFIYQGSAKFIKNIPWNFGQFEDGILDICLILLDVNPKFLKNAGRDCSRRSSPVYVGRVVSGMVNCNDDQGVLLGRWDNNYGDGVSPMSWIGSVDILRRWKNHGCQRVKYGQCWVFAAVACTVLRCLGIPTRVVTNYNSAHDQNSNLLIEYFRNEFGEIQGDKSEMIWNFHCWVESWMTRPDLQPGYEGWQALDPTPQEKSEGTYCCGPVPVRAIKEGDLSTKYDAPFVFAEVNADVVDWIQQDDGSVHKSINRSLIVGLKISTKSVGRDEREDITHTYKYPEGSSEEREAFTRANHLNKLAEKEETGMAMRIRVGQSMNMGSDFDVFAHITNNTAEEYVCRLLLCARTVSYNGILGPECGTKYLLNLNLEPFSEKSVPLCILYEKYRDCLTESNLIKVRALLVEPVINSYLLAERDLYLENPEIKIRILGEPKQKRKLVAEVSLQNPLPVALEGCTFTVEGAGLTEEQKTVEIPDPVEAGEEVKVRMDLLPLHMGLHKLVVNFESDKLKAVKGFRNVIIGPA

[2] = molecular target: T2, R580A mutant of human TG2 (Homo sapiens, UniProt P21980, R580A); conditions: cited from earlier work
T2 sequence (P21980 1-687 R580A): T1 sequence (P21980 1-687) with R580A

[3] = molecular target: T3, human TG2 (V224 variant) (Homo sapiens, UniProt P21980); assay: coupled GDH assay of TG2 deamidation of Cbz-Gln-Gly; assay type: biochemical; conditions: for mode of inhibition / activation: V224 TG2
T3 sequence (P21980 1-687): T1 sequence (P21980 1-687)

[4] = test system: extracellular TG2 in WI-38 fibroblasts; assay: 5-BP incorporation into extracellular matrix proteins of WI-38 fibroblasts; assay type: cell-based
Outline: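 WI-38 fibroblasts were grown to confluence, then pre-incubated with vehicle (1% DMSO) or test compound for 30 min. Cells were then given 200 μM 5-(biotinamido)pentylamine for 3 h, fixed and stained. Transamidation was scored as 5-BP incorporated into extracellular matrix proteins, imaged at 5 fields sampled across each well.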

[5] = molecular target: T1, TG2; assay: native PAGE analysis of open versus closed states
[6] = molecular target: T4, truncated form of human TG2 (1-466) (Homo sapiens, UniProt P21980); assay: deamidation activity of truncated TG2; assay type: biochemical; conditions: [TG2] = 0.5 μM; [Ca2+] = 5 mM
T4 sequence (P21980 1-466): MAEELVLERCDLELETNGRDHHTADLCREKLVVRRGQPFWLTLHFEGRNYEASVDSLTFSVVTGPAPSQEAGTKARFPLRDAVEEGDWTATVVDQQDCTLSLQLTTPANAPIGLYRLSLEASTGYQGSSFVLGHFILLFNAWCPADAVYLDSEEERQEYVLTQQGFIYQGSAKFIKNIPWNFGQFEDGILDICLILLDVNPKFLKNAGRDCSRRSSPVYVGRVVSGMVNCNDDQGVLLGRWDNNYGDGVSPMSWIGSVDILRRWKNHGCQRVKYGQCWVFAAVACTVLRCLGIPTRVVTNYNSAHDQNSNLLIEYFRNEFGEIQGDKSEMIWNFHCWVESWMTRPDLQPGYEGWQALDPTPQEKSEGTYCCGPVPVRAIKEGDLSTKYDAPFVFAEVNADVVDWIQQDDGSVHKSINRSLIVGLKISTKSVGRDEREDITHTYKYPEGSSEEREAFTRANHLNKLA
Outline: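 The truncated TG2 (residues 1-466) lacks both C-terminal beta-barrel domains and was expressed and purified. It was tested against wild-type TG2 in the deamidation assay at 0.5 μM enzyme and 5 mM Ca2+. Activity was normalized to each protein's own maximum, since kcat and KM differ between the two proteins.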

[7] = molecular target: T1, TG2; assay: microtiter plate transamidation assay; assay type: biochemical
Outline: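 In a microtiter plate format, TG2 incorporated 5-BP into immobilized N,N-dimethylcasein. The incorporated biotin was quantified with streptavidin. Ca2+ was held at the sub-saturating level of 0.6 mM, and the test compound was assayed with or without the stable GTP analog GMP-PNP.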

[8] = molecular target: T5, TG2 S2A mutant (E396Q/N398S/D400N) (Homo sapiens, UniProt P21980, D400N/E396Q/N398S); assay: deamidation activity of S2A mutant; assay type: biochemical; conditions: [TG2] = 2.5 μM; [Ca2+] = 5 mM
T5 sequence (P21980 1-687 E396Q/N398S/D400N): T1 sequence (P21980 1-687) with E396Q, N398S, D400N

[9] = molecular target: T6, TG2 S2B mutant (E447Q/E451Q/E452Q/E454Q) (Homo sapiens, UniProt P21980, E447Q/E451Q/E452Q/E454Q); assay: deamidation activity of S2B mutant; assay type: biochemical; conditions: [TG2] = 2.5 μM; [Ca2+] = 5 mM
T6 sequence (P21980 1-687 E447Q/E451Q/E452Q/E454Q): T1 sequence (P21980 1-687) with E447Q, E451Q, E452Q, E454Q

[10] = molecular target: T2, R580A mutant of human TG2; assay: deamidation activity of R580A mutant; assay type: biochemical; conditions: [TG2] = 0.5 μM, [Ca2+] = 3 mM
Outline: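 Deamidation by wild-type and R580A TG2 was measured side by side with test compound and the GTP analog GMP-PNP, at 0.5 μM enzyme and 3 mM Ca2+.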

[11] = molecular target: TG2; conditions: cited from earlier work

Compound: Ac-P(DON)LPF-NH2
effect on TG2 conformation [1]: locks TG2 in the open state

mode of inhibition / activation ([3]; Lineweaver-Burk analysis): competitive inhibitor
Compound: Nc1nc2c(ncn2[C@@H]2O[C@H](COP(=O)(O)OP(=O)(O)NP(=O)(O)O)[C@@H](O)[C@H]2O)c(=O)[nH]1 [GMP-PNP, reference compound]
inhibition of R580A mutant [2]: attenuated

mode of inhibition / activation ([3]; Lineweaver-Burk analysis): non-competitive inhibitor | extent of inhibition of wild-type TG2 ([3]; [TG2] = 0.5 μM, [Ca2+] = 5 mM): partial inhibitory character | influence on relative distribution of open versus closed states of TG2 [5]: did not have a measurable influence | extent of inhibition of TG2 (1-466) [6]: total antagonist | effect on transamidating activity of TG2 ([7]; 0.6 mM Ca2+ alone): agonism was not observed | effect on transamidation activity of TG2 ([7]; 0.6 mM Ca2+ and 100 μM GMP-PNP): markedly enhanced | inhibitory effect on S2A mutant compared with wild-type [8]: comparable inhibitory effect | effect on activity of S2B mutant [9]: no effect | agonistic effect in the presence of GMP-PNP ([10]; R580A mutant): evident | inhibitory potency in R580A mutant versus wild-type [10]: unaltered
Compound: COc1ccccc1C(=O)/C=C1/C(=O)Nc2cccc(Cl)c21 [CK-IV-55]
extracellular TG2 activity (5-BP incorporation) ([4]; 1 μM compound, 200 μM 5-BP, 3 h): activation of extracellular TG2 | extracellular TG2 activity (5-BP incorporation) ([4]; 10 μM compound, 3 h): TG2 activity was suppressed compared to the 1 μM case | effect on TG2 catalytic activity at sub-saturating Ca2+ ([3]; sub-saturating Ca2+, 0.5-0.7 mM (legend of Figure 4A: 0.5-0.8 mM)): weak but reproducible agonism; also recorded: activated TG2

Compound: O=C1Nc2cccc(Cl)c2/C1=C\C(=O)c1ccc(Cl)cc1 [CK-IV-67]
extracellular TG2 activity (5-BP incorporation) ([4]; concentrations not given (data not shown)): higher absolute concentrations of the latter inhibitor were required to see elevated 5-BP incorporation

Compound: [Ca+2] [Ca^2+, reference compound]
mode of inhibition / activation ([3]; Lineweaver-Burk analysis): competitive activator | Ka, activation of V224 TG2 ([3]; Lineweaver-Burk analysis, [TG2] = 0.5 μM): 0.6 ± 0.3 mM | Kd ([11]; read-out: Kd, high-affinity Ca2+ binding site, one site (S1)): ~1 µM | Kd ([11]; read-out: Kd, lower-affinity Ca2+ binding sites, five sites): ~1000 µM
